As usually defined, the Ki is a dissociation constant, usually derived from enzyme kinetics or from competition with a known ligand.

Ki data for 3 compounds are collected here from ChEMBL document CHEMBL1136201, “Synthesis and binding selectivity of 7- and 15-decylbenzolactone-V8 for the C1 domains of protein kinase C isozymes” (Bioorg Med Chem Lett, 2003).

The target of assay [1] is T1, Protein kinase C eta type (Homo sapiens, UniProt P24723). Put plainly: Displacement of [3H]PDBu from protein kinase C eta-C1B domain. In short, it runs like this:
(§1)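 Synthetic C1 peptides of about 50 amino acids, used as surrogates for the PKC C1 domains, were incubated with [3H]phorbol 12,13-dibutyrate (PDBu). Competitor was assessed by inhibition of specific [3H]PDBu binding. […] Values are given with standard deviation from at least two separate experiments.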
(In general: Displacement assays read how much labelled ligand stays bound in the presence of the test substance.)

In assay [2] the target is T2, Protein kinase C gamma type (Homo sapiens, UniProt P05129). Nature of the assay: Displacement of [3H]-PDBu from protein kinase C gamma-C1B domain. In short, it runs like this:
as §1

Assay [3] addresses T3, Protein kinase C beta type (Homo sapiens, UniProt P05771). Put plainly: Displacement of [3H]PDBu from protein kinase C Beta-C1A domain. In short, it runs like this:
as §1

In assay [4] the target is T4, Protein kinase C delta type (Homo sapiens, UniProt Q05655). Put plainly: Displacement of [3H]PDBu from protein kinase C Delta-C1B domain. The procedure, abridged:
as §1

Assay [5] deals with T5, Protein kinase C alpha type (Homo sapiens, UniProt P17252). Put plainly: Displacement of [3H]PDBu from protein kinase C Alpha-C1B domain. The procedure, abridged:
as §1

Assay [6] deals with T2, Protein kinase C gamma type. Put plainly: Displacement of [3H]PDBu from protein kinase C gamma-C1A domain. In short, it runs like this: as §1
Assay [7] has as its target T6, Protein kinase C epsilon type (Homo sapiens, UniProt Q02156).
T6 sequence (Q02156 whole entry): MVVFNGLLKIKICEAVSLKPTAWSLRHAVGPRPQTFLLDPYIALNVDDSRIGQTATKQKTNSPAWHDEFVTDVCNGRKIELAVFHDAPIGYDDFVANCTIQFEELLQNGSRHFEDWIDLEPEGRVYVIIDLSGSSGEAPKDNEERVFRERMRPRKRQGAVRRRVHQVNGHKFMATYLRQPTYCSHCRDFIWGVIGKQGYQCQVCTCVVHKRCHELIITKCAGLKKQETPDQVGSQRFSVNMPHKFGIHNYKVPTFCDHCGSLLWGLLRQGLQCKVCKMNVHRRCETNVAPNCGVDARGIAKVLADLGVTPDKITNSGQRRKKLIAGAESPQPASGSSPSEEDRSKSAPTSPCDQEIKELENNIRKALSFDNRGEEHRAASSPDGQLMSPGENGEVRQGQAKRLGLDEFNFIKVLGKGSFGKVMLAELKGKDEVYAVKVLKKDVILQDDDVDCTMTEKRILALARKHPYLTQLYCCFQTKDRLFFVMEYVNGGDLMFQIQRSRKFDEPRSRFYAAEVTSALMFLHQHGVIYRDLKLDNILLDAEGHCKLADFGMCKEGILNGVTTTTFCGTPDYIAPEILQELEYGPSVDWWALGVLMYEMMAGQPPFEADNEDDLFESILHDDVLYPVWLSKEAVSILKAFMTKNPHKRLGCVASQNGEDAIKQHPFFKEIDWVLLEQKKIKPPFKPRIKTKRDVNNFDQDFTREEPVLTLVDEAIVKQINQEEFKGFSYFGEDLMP
Nature of the assay: Displacement of [3H]-PDBu from protein kinase C epsilon-C1A domain. In short, it runs like this:
as §1

The target in assay [8] is T5, Protein kinase C alpha type. Nature of the assay: Displacement of [3H]PDBu from protein kinase C Alpha-C1A domain. In short, it runs like this:
as §1

Assay [9] has as its target T4, Protein kinase C delta type. Put plainly: Displacement of [3H]PDBu from protein kinase C Delta-C1A domain. In short, it runs like this:
as §1

Assay [10] has as its target T1, Protein kinase C eta type. Put plainly: Displacement of [3H]PDBu from protein kinase C eta-C1A domain. In short, it runs like this:
as §1

Assay [11] addresses Protein kinase C theta type (Homo sapiens, UniProt Q04759). Put plainly: Displacement of [3H]PDBu from protein kinase C Theta-C1B domain. The procedure, abridged:
as §1

The target in assay [12] is T6, Protein kinase C epsilon type. Put plainly: Displacement of [3H]-PDBu from protein kinase C epsilon-C1B domain. In short, it runs like this:
as §1

Assay [13] addresses T3, Protein kinase C beta type. Put plainly: Displacement of [3H]PDBu from protein kinase C Beta-C1B domain. In short, it runs like this:
as §1

Protein kinase C theta type, sequence (Q04759 whole entry, the tested form may be a part): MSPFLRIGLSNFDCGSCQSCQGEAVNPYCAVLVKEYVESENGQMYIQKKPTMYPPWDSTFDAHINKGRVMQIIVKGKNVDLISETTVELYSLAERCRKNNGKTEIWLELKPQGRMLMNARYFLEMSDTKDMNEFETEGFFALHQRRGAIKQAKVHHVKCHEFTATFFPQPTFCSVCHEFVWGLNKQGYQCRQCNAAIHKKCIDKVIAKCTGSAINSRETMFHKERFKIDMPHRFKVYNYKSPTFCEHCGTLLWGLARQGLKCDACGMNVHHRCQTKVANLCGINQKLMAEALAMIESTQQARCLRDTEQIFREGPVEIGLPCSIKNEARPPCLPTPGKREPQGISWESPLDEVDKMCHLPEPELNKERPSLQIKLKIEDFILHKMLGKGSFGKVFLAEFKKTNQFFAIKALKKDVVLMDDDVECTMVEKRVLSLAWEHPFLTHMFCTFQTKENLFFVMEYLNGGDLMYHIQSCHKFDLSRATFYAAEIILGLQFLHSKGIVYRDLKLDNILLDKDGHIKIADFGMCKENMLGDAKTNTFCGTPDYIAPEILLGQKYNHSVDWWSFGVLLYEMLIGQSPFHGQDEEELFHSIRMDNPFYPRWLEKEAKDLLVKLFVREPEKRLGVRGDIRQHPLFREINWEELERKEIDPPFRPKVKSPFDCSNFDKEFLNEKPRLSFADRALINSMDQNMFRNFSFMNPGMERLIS
T4 sequence (Q05655 whole entry, the tested form may be a part): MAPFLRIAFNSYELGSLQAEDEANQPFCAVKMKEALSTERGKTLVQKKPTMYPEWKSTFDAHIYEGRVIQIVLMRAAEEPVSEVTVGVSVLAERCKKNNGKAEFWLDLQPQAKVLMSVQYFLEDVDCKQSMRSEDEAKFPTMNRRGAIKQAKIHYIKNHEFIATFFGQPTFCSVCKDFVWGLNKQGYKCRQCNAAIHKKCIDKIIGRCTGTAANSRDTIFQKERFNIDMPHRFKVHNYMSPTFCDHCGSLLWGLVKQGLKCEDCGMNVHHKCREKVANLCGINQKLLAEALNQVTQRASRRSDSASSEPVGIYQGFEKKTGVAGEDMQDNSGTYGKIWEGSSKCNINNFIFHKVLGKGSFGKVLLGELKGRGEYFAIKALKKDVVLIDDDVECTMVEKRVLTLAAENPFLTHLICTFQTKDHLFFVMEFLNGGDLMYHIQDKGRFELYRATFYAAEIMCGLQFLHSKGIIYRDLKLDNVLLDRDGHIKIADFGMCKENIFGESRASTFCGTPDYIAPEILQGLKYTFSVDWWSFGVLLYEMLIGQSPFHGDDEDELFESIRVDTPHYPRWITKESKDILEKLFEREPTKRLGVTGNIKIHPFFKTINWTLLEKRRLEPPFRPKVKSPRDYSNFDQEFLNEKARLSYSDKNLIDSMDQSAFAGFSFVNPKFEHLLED
T1 sequence (P24723 whole entry, the tested form may be a part): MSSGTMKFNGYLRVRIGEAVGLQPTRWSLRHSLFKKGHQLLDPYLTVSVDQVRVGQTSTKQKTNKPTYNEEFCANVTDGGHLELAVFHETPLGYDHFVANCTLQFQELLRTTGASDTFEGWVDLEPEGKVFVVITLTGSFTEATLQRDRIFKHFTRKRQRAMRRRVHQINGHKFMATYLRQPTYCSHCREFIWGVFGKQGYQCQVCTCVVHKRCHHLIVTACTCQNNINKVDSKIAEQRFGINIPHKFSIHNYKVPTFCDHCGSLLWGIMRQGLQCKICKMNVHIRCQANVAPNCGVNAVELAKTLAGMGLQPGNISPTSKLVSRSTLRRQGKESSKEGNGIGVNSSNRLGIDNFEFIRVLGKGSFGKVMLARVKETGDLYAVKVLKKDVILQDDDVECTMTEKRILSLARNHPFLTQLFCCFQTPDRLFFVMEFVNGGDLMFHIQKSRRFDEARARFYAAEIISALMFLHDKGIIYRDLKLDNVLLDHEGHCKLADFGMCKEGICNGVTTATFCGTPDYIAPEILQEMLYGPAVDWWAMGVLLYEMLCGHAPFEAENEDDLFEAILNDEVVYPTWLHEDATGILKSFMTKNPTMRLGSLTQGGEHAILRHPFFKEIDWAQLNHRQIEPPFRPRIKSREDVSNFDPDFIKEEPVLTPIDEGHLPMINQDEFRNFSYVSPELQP
T3 sequence (P05771 whole entry, the tested form may be a part): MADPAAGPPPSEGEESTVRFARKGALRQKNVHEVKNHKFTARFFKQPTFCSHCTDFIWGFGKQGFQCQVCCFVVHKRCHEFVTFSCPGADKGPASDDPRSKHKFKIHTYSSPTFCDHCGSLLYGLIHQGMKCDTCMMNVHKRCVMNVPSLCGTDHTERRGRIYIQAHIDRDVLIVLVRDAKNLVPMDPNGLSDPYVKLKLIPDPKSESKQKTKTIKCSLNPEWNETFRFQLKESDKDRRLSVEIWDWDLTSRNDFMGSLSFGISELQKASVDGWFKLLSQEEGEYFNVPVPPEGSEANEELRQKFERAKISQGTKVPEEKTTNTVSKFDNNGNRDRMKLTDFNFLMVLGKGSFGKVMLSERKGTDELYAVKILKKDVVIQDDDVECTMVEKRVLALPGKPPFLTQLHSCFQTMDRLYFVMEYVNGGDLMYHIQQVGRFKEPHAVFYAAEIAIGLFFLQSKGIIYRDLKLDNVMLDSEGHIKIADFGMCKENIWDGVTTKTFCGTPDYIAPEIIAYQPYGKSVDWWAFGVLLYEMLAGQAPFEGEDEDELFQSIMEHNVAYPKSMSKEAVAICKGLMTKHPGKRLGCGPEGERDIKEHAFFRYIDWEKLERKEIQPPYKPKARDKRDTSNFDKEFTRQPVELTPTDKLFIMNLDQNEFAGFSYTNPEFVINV

For the compound `CCCCCCCCCCc1ccc2c(c1)N(C)[C@@H](C(C)C)C(=O)O[C@H](CO)C2`, the Ki in assay [1] was found to be 37 nM; in assay [2], 675 nM; in [3] it was 1140 nM; in [4], 149 nM; in assay [5] it was 4050 nM; in assay [6] it was 2360 nM. The Ki was 4830 nM in [7]; 412 nM in assay [8]; 6150 nM in assay [9]; 1590 nM in assay [10]; 62 nM in assay [11]; 83 nM in assay [12]. The affinity in assay [13] corresponds to a Ki of 610 nM.

As for `CCCCCCCCCCCN1c2ccccc2C[C@@H](CO)OC(=O)[C@@H]1C(C)C`, the Ki was 189 nM in [1]; 2820 nM in [2]; 4690 nM in [3]; 415 nM in assay [4]; more than 10000 nM in [5]; 5750 nM in assay [6]. Moreover, the Ki in assay [7] turned out to be 5360 nM; in assay [8], 4580 nM; in [9], 30300 nM; in [10] it was 6330 nM; in assay [11] it was 358 nM; in assay [12], 411 nM. This compound also displayed a Ki in [13] of 2070 nM.

With `CCCCCCCCCCc1cccc2c1C[C@@H](CO)OC(=O)[C@H](C(C)C)N2C`, the Ki in [1] is 111 nM; in assay [2] it was 1720 nM; in assay [3], 539 nM; in [4], 92 nM; in assay [5] it was more than 10000 nM; in assay [6], 970 nM. For the same compound, the Ki in [7] is 7880 nM; in [8], 870 nM; in [9], more than 10000 nM; in [10] it was 4250 nM; in assay [11] it was 167 nM; in assay [12] it was 540 nM. Also, the inhibitory constant (Ki) in [13] amounted to 2690 nM.
